# From ChEMBL document CHEMBL4024760, “Specific Inhibition of Bacterial β-Glucuronidase by Pyrazolo[4,3-c]quinoline Derivatives via a pH-Dependent Manner To Suppress Chemotherapy-Induced Intestinal Toxicity” (J Med Chem, 2017)
# Tests used:
# [1] = Inhibition of N-terminal His-tagged Escherichia coli beta-glucuronidase expressed in Escherichia coli BL21 (DE3) using pNPG as substrate preincubated for 30 mins followed by substrate addition measured after 1 hr
# How it was run: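 Purified E. coli βG (20 ng) preincubated 30 min at 37 °C with compound (0.64–10 000 nM) in PBS pH 7.5 containing 10% DMSO and 0.05% BSA. pNPG (20 mM stock) then added for 1 h, quenched with 2 N NaOH, and pNP read at 405 nm. IC50 derived from a four-parameter curve fit; SD of n = 3.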
# beta-glucuronidase = target: T1, beta-glucuronidase (Homo sapiens, UniProt P08236); assay: Inhibition of N-terminal His-tagged human beta-glucuronidase expressed in Escherichia coli BL21 (DE3) assessed as residual activity using pNPG as substrate at 10 uM preincubated for 30 mins followed by substrate addition measured after 1 hr relative to control; conditions: probe pNPG, read-out: Activity
# T1 sequence (P08236 whole entry): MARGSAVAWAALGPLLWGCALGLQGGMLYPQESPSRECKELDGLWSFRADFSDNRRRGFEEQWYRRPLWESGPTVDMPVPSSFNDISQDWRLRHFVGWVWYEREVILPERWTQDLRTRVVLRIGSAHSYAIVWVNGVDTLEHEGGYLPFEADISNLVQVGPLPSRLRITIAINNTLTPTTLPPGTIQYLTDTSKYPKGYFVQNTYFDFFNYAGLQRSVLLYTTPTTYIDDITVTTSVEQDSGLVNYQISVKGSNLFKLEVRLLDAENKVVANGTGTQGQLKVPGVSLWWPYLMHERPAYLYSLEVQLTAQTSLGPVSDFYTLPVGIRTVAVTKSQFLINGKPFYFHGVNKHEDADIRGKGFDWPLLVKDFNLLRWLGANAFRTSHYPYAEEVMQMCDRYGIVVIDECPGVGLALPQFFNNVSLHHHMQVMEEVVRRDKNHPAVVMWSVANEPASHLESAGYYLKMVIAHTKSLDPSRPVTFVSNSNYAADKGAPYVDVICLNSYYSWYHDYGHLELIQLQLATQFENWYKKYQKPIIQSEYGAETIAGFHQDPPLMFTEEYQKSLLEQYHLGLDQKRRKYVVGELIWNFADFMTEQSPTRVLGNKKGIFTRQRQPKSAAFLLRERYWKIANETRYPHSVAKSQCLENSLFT
# Escherichia coli [2] = assay: Inhibition of N-terminal His-tagged Escherichia coli beta-glucuronidase expressed in Escherichia coli BL21 (DE3) assessed as residual activity using pNPG as substrate at 10 uM preincubated for 30 mins followed by substrate addition measured after 1 hr relative to control
# How it was run: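 Purified E. coli βG (20 ng) preincubated with 10 μM compound for 30 min at 37 °C in PBS pH 7.5 with 10% DMSO and 0.05% BSA. pNPG (20 mM stock) then added for 1 h, quenched with 2 N NaOH, and read at OD405. Result given as % activity versus a 10% DMSO control; n = 3.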
# Escherichia coli [3] = assay: Toxicity against Escherichia coli BL21(DE3) assessed as effect on cell growth at 100 uM after 6 hrs
# How it was run: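 BL21(DE3) E. coli (diluted to OD600 0.1 in LB after overnight growth) incubated with compound at a final 100 μM, shaking at 37 °C for 6 h. Growth measured by OD600; viability given as % of the untreated control.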
# [4] = tested on: Escherichia coli BL21(DE3); assay: Inhibition of beta-glucuronidase in Escherichia coli BL21 (DE3) using pNPG as substrate at 50 uM preincubated for 30 mins followed by substrate addition measured after 1 hr relative to control
# How it was run: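 BL21(DE3) E. coli grown overnight and diluted to OD600 0.1 in LB. Cells treated with compound (50, 10 or 2 μM) for 30 min at 37 °C, then pNPG (40 mM stock) added for 1 h. Cells pelleted at 6000g; supernatant quenched with NaOH and read at OD405. Activity given as % of a 1% DMSO control.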
Compound,IC50 [1] [nM],"activity at 1 h, 10 µM (beta-glucuronidase) [%]",Activity (Escherichia coli [2]) [%],inhibition [4] [%],Activity (Escherichia coli [3])
Nc1n[nH]c2c1c(Nc1ccc(C(F)(F)F)cc1)nc1ccccc12,98.2,101,5.66,,
COc1cc(C(=O)C2CC2c2ccc3ccccc3n2)cc(OC)c1OC (configuration not stated),,85.4,112,,
O=C1S/C(=C/c2ccc3cc(F)ccc3n2)C(=O)N1CCN1CCCC1,,102,99.2,,
CCOc1ccc(NC(=S)N(CCO)Cc2cc3cc(C)cc(C)c3[nH]c2=O)cc1,846,,8.83,,
COc1cc(/C=C2\CNC/C(=C\c3cc(OC)c(OC)c(OC)c3)C2=O)cc(OC)c1OC,,107,111,,
CCN(CC)CCNC(=O)c1ccc(/N=C2/c3ccccc3C(=O)c3c2ccn3Cc2ccccc2)cc1,,86.9,87.4,,
Fc1ccc2nc(/C=N/NC3=NCCN3)ccc2c1,,99,112,,
CNC(=S)N/N=C1\C(=O)c2ccccc2-c2occc21,,86.8,104,,
O=C1c2ccccc2-c2c(N3CCC(O)CC3)nc3ccccc3c21,,80.6,74.9,,
Fc1ccc(-c2cc(-c3ccc4cc(F)ccc4n3)n(-c3ccccc3)n2)cc1,,88.9,113,,
Cc1ccc(Nc2nc3ccc(Br)cc3c3[nH]nc(N)c23)cc1,55.3,97.9,12.1,> 80,Toxic
Cc1ccc(Nc2nc3c(C)cccc3c3[nH]nc(N)c23)cc1,24.7,85.7,6.8,,
c1ccc2c(c1)c1nonc1c1ccoc21,,82.7,111,,
O=C1NC(=O)/C(=C\c2ccc3cc(F)ccc3n2)S1,,88.9,115,,
Nc1n[nH]c2c1c(Nc1ccc([N+](=O)[O-])cc1)nc1ccccc12,9200,90.9,46.5,,

# Second part, led by results:
IC50 [1] [nM],"activity at 1 h, 10 µM (beta-glucuronidase) [%]",Activity (Escherichia coli [2]) [%],inhibition [4] [%],Compound,Activity (Escherichia coli [3])
,83,99,,Nc1n[nH]c2c1c(O)nc1ccccc12,
154,102,19,,Nc1n[nH]c2c1c(Nc1ccc(C(=O)O)cc1)nc1ccccc12,
133,83.4,6,,CC(=O)c1ccc(Nc2nc3ccccc3c3[nH]nc(N)c23)cc1,
,83.9,86.3,,Nc1n[nH]c2c1c(N)nc1ccccc12,
,108,101,,CCOC(=O)CSc1nc2ccccc2c2sc(C(=O)OCC)c(N)c12,
> 10000,86.5,80.7,,Cc1cccc(Nc2nc3ccccc3c3[nH]nc(N)c23)c1,
884,78.3,6,,Nc1n[nH]c2c1c(Nc1cccc(O)c1)nc1ccccc12,
281,79.8,10.3,,Nc1n[nH]c2c1c(Nc1ccccc1Cl)nc1ccccc12,
,80.5,102,,CCOc1nc2ccccc2c2[nH]nc(N)c12,
308,94.1,14.9,,Nc1n[nH]c2c1c(Nc1cccc(Cl)c1)nc1ccccc12,
